According to ChEMBL document CHEMBL5303300, “EUbOPEN Chemogenomics Library - Multiplex” (2023):
Where “and” joins values, the source holds several entries; their conditions need not be identical. Identical values can stand only once.

System: U2OS
Assay: Multiplex assay against U2OS
Type: toxicity, cell-based
Conditions: human, number of replicates 2
Outline: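 Compound was added to live cells that had been stained at seeding with Hoechst33342, BioTracker Green Microtubule Cytoskeleton Dye, MitoTracker Red and Annexin V Alexa Fluor 680, and imaging followed on a CQ1 microscope at 37°C and 5% CO2. CellPathfinder machine-learning gating divided cells into Hoechst high-intensity objects or normal cells, normal cells into healthy, pyknosed or fragmented nuclei, and pyknosed cells into mitotic or apoptotic. Tubulin, mitochondrial-mass and membrane-permeability phenotypes are per cents of healthy-nucleus cells.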

[1] = 12 h, 1 µM, compound concentration 1 uM
[2] = 12 h, 10 µM, compound concentration 10 uM
[3] = 24 h, 1 µM, compound concentration 1 uM
[4] = 24 h, 10 µM, compound concentration 10 uM
[5] = 48 h, 1 µM, compound concentration 1 uM
[6] = 48 h, 10 µM, compound concentration 10 uM

## CN1CCc2cc(Nc3ncc(C(F)(F)F)c(NCc4cc[nH]n4)n3)ccc2C1
[1]
  Population Hoechst High Intensity Objects (%): 0%
  Population Membrane Permeable-Phenotype (%): 0% and 4%
  Population Mitochondria Different-Phenotype (%): 0% and 1%
  Population Mitotic Cells (%): 0% and 12%
  Population Normal (%): 100%
[2]
  Population Healthy Nuclei (%): 33% and 57%
  Population Hoechst High Intensity Objects (%): 0%
  Population Membrane Permeable-Phenotype (%): 0% and 7%
  Population Mitochondria Different-Phenotype (%): 0% and 5%
  Population Normal (%): 100%
  Population Pyknosed Nuclei (%): 16% and 27%
  Population Tubulin-Different-Phenotype (%): 50% and 41%
[3]
  Population Hoechst High Intensity Objects (%): 0%
  Population Membrane Permeable-Phenotype (%): 0% and 6%
  Population Mitochondria Different-Phenotype (%): 0% and 4%
  Population Mitotic Cells (%): 0% and 8%
  Population Normal (%): 100% and 99%
[4]
  Population Apoptotic (%): 71% and 80%
  Population Healthy Nuclei (%): 15% and 45%
  Population Hoechst High Intensity Objects (%): 0% and 1%
  Population Membrane Permeable-Phenotype (%): 20% and 15%
  Population Mitochondria Different-Phenotype (%): 20% and 8%
  Population Mitotic Cells (%): 28% and 19%
  Population Normal (%): 100% and 98%
  Population Pyknosed Nuclei (%): 21% and 42%
  Population Tubulin-Different-Phenotype (%): 60%
[5]
  Population Healthy Nuclei (%): 0% and 21%
  Population Hoechst High Intensity Objects (%): 0% and 1%
  Population Mitochondria Different-Phenotype (%): 0% and 22%
  Population Mitotic Cells (%): 0%
  Population Normal (%): 100% and 98%
[6]
  Population Apoptotic (%): 93% and 88%
  Population Healthy Nuclei (%): 16% and 15%
  Population Hoechst High Intensity Objects (%): 1% and 0%
  Population Mitotic Cells (%): 6% and 11%
  Population Normal (%): 98% and 100%
  Population Pyknosed Nuclei (%): 68% and 23%
  Population Tubulin-Different-Phenotype (%): 80% and 66%

## CC(C)c1c(NC(=O)Nc2ccc(Cl)cc2)c(=O)n(-c2ccccc2)n1C
[1]
  Population Apoptotic (%): 33% and 32%
  Population Healthy Nuclei (%): 66% and 85%
  Population Hoechst High Intensity Objects (%): 0%
  Population Membrane Permeable-Phenotype (%): 0%
  Population Mitochondria Different-Phenotype (%): 0%
  Population Mitotic Cells (%): 66% and 68%
  Population Normal (%): 100%
  Population Pyknosed Nuclei (%): 10% and 9%
  Population Tubulin-Different-Phenotype (%): 65% and 81%
[2]
  Population Apoptotic (%): 100% and 43%
  Population Hoechst High Intensity Objects (%): 0%
  Population Membrane Permeable-Phenotype (%): 0% and 2%
  Population Mitochondria Different-Phenotype (%): 0%
  Population Normal (%): 100% and 99%
  Population Pyknosed Nuclei (%): 6%
  Population Tubulin-Different-Phenotype (%): 85% and 66%
[3]
  Population Apoptotic (%): 50% and 26%
  Population Healthy Nuclei (%): 68% and 89%
  Population Hoechst High Intensity Objects (%): 0%
  Population Membrane Permeable-Phenotype (%): 0% and 1%
  Population Mitochondria Different-Phenotype (%): 0%
  Population Mitotic Cells (%): 50% and 73%
  Population Normal (%): 100% and 99%
  Population Pyknosed Nuclei (%): 15% and 7%
  Population Tubulin-Different-Phenotype (%): 61% and 84%
[4]
  Population Apoptotic (%): 100% and 36%
  Population Healthy Nuclei (%): 32% and 87%
  Population Hoechst High Intensity Objects (%): 0%
  Population Membrane Permeable-Phenotype (%): 0% and 2%
  Population Mitochondria Different-Phenotype (%): 0%
  Population Normal (%): 100%
  Population Pyknosed Nuclei (%): 2% and 8%
  Population Tubulin-Different-Phenotype (%): 64% and 78%
[5]
  Population Apoptotic (%): 50% and 49%
  Population Fragmented Nuclei (%): 12% and 3%
  Population Healthy Nuclei (%): 72% and 88%
  Population Hoechst High Intensity Objects (%): 0%
  Population Membrane Permeable-Phenotype (%): 0% and 1%
  Population Mitochondria Different-Phenotype (%): 0%
  Population Mitotic Cells (%): 50%
  Population Normal (%): 100% and 99%
  Population Pyknosed Nuclei (%): 15% and 7%
  Population Tubulin-Different-Phenotype (%): 62% and 85%
[6]
  Population Apoptotic (%): 100% and 55%
  Population Healthy Nuclei (%): 31% and 91%
  Population Hoechst High Intensity Objects (%): 0%
  Population Membrane Permeable-Phenotype (%): 0% and 1%
  Population Mitochondria Different-Phenotype (%): 0%
  Population Normal (%): 100%
  Population Pyknosed Nuclei (%): 1% and 5%
  Population Tubulin-Different-Phenotype (%): 77% and 80%
